Measurements from ChEMBL document CHEMBL5143713, “Multitarget, Selective Compound Design Yields Potent Inhibitors of a Kinetoplastid Pteridine Reductase 1” (J Med Chem, 2022).

Experiments:
[1] = target: T1, Pteridine reductase, putative (Trypanosoma brucei, UniProt Q581W1); experiment: Inhibition of recombinant Trypanosoma brucei PTR1 expressed in Escherichia coli BL21 (DE3) cells using H2B as substrate in presence of cytochrome c and NADPH by envision multilabel reader
T1 sequence (Q581W1 whole entry): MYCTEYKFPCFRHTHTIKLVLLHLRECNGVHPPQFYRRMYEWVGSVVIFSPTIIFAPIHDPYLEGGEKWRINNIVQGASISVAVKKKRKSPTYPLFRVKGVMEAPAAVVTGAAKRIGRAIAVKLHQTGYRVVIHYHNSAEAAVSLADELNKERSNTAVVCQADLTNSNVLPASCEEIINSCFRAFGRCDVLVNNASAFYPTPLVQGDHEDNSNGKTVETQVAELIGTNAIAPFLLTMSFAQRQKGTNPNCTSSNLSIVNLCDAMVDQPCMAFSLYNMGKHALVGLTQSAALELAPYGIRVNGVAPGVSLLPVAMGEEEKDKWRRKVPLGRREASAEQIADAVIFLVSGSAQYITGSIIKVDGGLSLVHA

[2] = target: Bifunctional dihydrofolate reductase-thymidylate synthase (Trypanosoma brucei brucei, UniProt Q27783); experiment: Inhibition of recombinant Trypanosoma brucei DHFR-TS expressed in Escherichia coli BL21 (DE3) cells using dihydrofolate as substrate in presence of NADPH by spectrophotometric analysis
Chain of Bifunctional dihydrofolate reductase-thymidylate synthase (Trypanosoma brucei brucei, UniProt Q27783) (Q27783 whole entry): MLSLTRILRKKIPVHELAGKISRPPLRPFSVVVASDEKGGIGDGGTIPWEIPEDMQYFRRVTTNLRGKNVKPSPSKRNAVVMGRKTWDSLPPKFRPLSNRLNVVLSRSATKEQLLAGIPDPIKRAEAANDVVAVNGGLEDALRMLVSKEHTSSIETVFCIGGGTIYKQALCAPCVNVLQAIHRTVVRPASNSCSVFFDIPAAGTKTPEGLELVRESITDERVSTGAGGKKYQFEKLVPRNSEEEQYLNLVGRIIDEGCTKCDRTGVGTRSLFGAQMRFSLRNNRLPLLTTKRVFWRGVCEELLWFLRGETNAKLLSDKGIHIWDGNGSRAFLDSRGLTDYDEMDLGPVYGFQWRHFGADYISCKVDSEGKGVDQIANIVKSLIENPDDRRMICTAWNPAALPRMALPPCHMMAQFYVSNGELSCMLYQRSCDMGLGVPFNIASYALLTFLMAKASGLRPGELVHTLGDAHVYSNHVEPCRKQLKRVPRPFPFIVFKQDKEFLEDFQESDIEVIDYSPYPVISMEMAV

[3] = target: Bifunctional dihydrofolate reductase-thymidylate synthase (Leishmania major, UniProt P07382); experiment: Inhibition of recombinant Leishmania major DHFR-TS expressed in Escherichia coli BL21 (DE3) cells using dihydrofolate as substrate in presence of NADPH by spectrophotometric analysis
Chain of Bifunctional dihydrofolate reductase-thymidylate synthase (Leishmania major, UniProt P07382) (P07382 whole entry): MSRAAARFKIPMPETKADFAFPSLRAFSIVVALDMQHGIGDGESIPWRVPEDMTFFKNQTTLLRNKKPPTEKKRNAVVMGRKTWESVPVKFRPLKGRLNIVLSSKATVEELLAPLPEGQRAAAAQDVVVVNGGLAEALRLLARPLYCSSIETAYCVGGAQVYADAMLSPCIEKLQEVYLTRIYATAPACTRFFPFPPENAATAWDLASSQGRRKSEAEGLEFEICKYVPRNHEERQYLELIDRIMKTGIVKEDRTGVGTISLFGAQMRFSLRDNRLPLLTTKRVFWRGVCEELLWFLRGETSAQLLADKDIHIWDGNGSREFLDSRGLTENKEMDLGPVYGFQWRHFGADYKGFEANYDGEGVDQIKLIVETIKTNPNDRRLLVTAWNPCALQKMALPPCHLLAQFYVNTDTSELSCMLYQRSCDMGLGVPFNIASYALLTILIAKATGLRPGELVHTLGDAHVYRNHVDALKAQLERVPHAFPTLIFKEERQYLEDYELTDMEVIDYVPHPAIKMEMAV

Dihydrofolate reductase = target: T2, Dihydrofolate reductase (Homo sapiens, UniProt P00374); experiment: Inhibition of recombinant human DHFR expressed in Escherichia coli BL21 (DE3) cells using dihydrofolate as substrate in presence of NADPH by spectrophotometric analysis; assay type: toxicity
T2 sequence (P00374 whole entry): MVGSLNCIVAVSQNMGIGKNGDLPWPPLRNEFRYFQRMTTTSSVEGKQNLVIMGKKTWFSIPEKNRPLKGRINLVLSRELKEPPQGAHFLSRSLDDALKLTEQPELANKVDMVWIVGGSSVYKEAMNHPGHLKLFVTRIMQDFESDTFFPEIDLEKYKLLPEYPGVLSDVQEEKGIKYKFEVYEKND

786-0 = experiment: Mitochondrial toxicity in human 786-0 cells at 10 uM incubated with compound for 6 hrs followed by incubation with MitoTracker Red chloromethyl-X-rosamine dye for 45 mins by imaging analysis relative to control; assay type: cell-based; conditions: 786-0, 6 h
Procedure, shortened: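 Tested at 10 μM. 786-O cells kept in RPMI-1640 with 2 mM glutamine, 10% FCS, streptomycin 100 μg/mL and penicillin G 100 U/mL. Mitochondrial toxicity read as MitoTracker Red (chloromethyl-X-rosamine) uptake by high-content imaging.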

A549 = experiment: Cytotoxicity against human A549 cells at 10 uM measured after 48 hrs by Celltiter-Glo assay relative to control; assay type: toxicity, cell-based; conditions: a549, 48 h
Procedure, shortened: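 Tested at 10 μM. A549 cells grown in DMEM with 10% FCS, streptomycin 100 μg/mL and penicillin G 100 U/mL. Viability read as cellular ATP by CellTiter-Glo luminescence.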

Pteridine reductase 1 = target: T3, Pteridine reductase 1 (Leishmania major, UniProt Q01782); experiment: Inhibition of recombinant Leishmania major PTR1 expressed in Escherichia coli BL21 (DE3) cells using H2B as substrate in presence of cytochrome c and NADPH by envision multilabel reader
T3 sequence (Q01782 whole entry): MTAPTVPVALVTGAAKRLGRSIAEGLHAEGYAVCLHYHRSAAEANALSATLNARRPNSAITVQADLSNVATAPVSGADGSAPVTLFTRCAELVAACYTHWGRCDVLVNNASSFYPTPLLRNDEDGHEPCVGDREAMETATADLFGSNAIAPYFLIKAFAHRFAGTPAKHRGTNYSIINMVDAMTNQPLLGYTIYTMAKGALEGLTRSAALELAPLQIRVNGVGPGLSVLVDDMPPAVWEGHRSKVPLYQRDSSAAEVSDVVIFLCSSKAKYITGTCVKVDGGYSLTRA

[4] = system: human DHFR versus Trypanosoma brucei PTR1; experiment: Selectivity index, ratio of IC50 for human DHFR to IC50 for Trypanosoma brucei PTR1; assay type: toxicity; conditions: read-out: Ratio IC50
[5] = system: human DHFR versus Leishmania major PTR1; experiment: Selectivity index, ratio of IC50 for human DHFR to IC50 for Leishmania major PTR1; assay type: toxicity; conditions: read-out: Ratio IC50
[6] = system: human DHFR versus Trypanosoma brucei DHFR; experiment: Selectivity index, ratio of IC50 for human DHFR to IC50 for Trypanosoma brucei DHFR; assay type: toxicity; conditions: read-out: Ratio IC50
[7] = system: human DHFR versus Leishmania major DHFR; experiment: Selectivity index, ratio of IC50 for human DHFR to IC50 for Leishmania major DHFR; assay type: toxicity; conditions: read-out: Ratio IC50
[8] = system: Trypanosoma brucei brucei; experiment: Antitrypanosomal activity against bloodstream form of Trypanosoma brucei brucei Lister 427 assessed as parasite growth inhibition at 10 uM incubated for 72 hrs by resazurin dye based analysis relative to control; assay type: functional
[9] = system: Trypanosoma brucei brucei; experiment: Antitrypanosomal activity against bloodstream form of Trypanosoma brucei brucei Lister 427 assessed as parasite growth inhibition incubated for 72 hrs by resazurin dye based analysis; assay type: functional, organism-based; conditions: Lister 427, 72 h
[10] = Cytotoxicity against human THP-1 derived macrophages by colorimetric MTT assay; assay type: toxicity, cell-based, Macrophage; conditions: THP-1 derived macrophages
Procedure, shortened: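 CC50 from at least three independent MTT colorimetric cytotoxicity runs on THP-1-derived macrophages. Selectivity index is CC50 (or lower CC50 interval estimate) divided by antiparasitic EC50.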

| SMILES | IC50 [1] [µM] | IC50 [2] [µM] | IC50 [3] [µM] | IC50 (Dihydrofolate reductase) [µM] | Activity (786-0) [%] | Activity (A549) [%] | IC50 (Pteridine reductase 1) [µM] | selectivity ratio [4] | selectivity ratio [5] | selectivity ratio [6] | selectivity ratio [7] | inhibition at 10 µM [8] [%] | EC50 [9] [µM] | CC50 [10] [µM] |
| --- | --- | --- | --- | --- | --- | --- | --- | --- | --- | --- | --- | --- | --- | --- |
| COC(=O)C1CCN(C(=O)c2ccc(N(C)Cc3cnc4nc(N)nc(N)c4n3)cc2)CC1 | 0.05 | 0.27 | 0.26 | 44 | 0 | 100 | – | – | – | – | – | – | – | – |
| Nc1nc(N)c2nc(C(=O)NCc3cccc(C(F)(F)F)c3)cnc2n1 | 0.01 | – | – | – | 0 | 100 | 0.33 | 10000 | 303 | 1 | 1 | – | – | – |
| Nc1nc(N)c2nc(C(=O)NCc3ccccc3)cnc2n1 | 0.01 | – | – | – | 0 | 100 | 5.5 | 10000 | 18 | 1 | 1 | – | – | – |
| Nc1nc(N)c2nc(CNCc3ccc(Oc4ccccc4)cc3)cnc2n1 | 0.19 | – | – | – | 0 | – | 0.98 | 526 | 102 | 1 | 1 | – | – | – |
| CCN(Cc1cnc2nc(N)nc(N)c2n1)c1ccc(C(=O)N2CCC(C(=O)OC)CC2)cc1 | 0.09 | 0.62 | 0.46 | 4.3 | 0 | 100 | 13.3 | 48 | – | 7 | 9 | – | – | – |
| CCOC(=O)C1CCN(C(=O)c2ccc(N(CC)Cc3cnc4nc(N)nc(N)c4n3)cc2)CC1 | 0.001 | 0.23 | 0.18 | 13 | – | – | 0.1 | – | – | – | – | – | – | – |
| COC(=O)C1CCN(C(=O)c2ccc(NCc3cnc4nc(N)nc(N)c4n3)cn2)CC1 | 0.55 | 2.57 | 1.36 | 60 | 0 | – | – | – | – | – | – | – | – | – |
| CCOC(=O)C1CCN(C(=O)c2ccc(N(C)Cc3cnc4nc(N)nc(N)c4n3)cc2)CC1 | 0.04 | 9 | 0.13 | 12 | 0 | – | 0.45 | 300 | 27 | 1 | 90 | – | – | – |
| CCCOC(=O)C1CCN(C(=O)c2ccc(N(C)Cc3cnc4nc(N)nc(N)c4n3)cc2)CC1 | 0.03 | 3 | 0.15 | 9 | 0 | 0 | 0.41 | 300 | 22 | 3 | 59 | – | – | – |
| COc1ccc(CNC(=O)c2ccc(CNCc3cnc4nc(N)nc(N)c4n3)cc2)cc1OC | 0.22 | – | – | – | 0 | – | 1.57 | 455 | 64 | 2 | 1 | – | – | – |
| Nc1nc(N)c2nc(CNc3ccc(C(=O)N4CCC(C(=O)O)CC4)cc3)cnc2n1 | 1.72 | 1.38 | 0.6 | – | 0 | 0 | – | – | – | – | – | – | – | – |
| COc1cc(Oc2ccc(CNCc3cnc4nc(N)nc(N)c4n3)cc2)cc(OC)c1OC | 0.35 | – | – | – | 0 | 100 | 0.17 | 286 | 588 | 1 | 1 | – | – | – |
| COC(=O)C1CCN(C(=O)c2ccc(NCc3cnc4nc(N)nc(N)c4n3)cc2)CC1 | 0.11 | 20.5 | 0.62 | 51 | 0 | 100 | – | – | – | – | – | – | – | – |
| Nc1nc(N)c2nc(CNc3cccc4ccccc34)cnc2n1 | 0.01 | 0.45 | 1.51 | 4.4 | 0 | 0 | 0.01 | 440 | 440 | 10 | 3 | – | – | – |
| NC(=O)C1CCN(C(=O)Cc2ccc(N(CCCO)Cc3cnc4nc(N)nc(N)c4n3)cc2)CC1 | 0.01 | 18 | 1.14 | – | 0 | – | 0.17 | – | – | – | – | 30 | – | – |
| C#CCN(Cc1cnc2nc(N)nc(N)c2n1)c1ccc(C(=O)N2CCC(C(=O)OC)CC2)cc1 | 0.04 | 1.18 | 0.71 | 78 | – | – | 0.32 | 1950 | 244 | 66 | 110 | – | – | – |
| COC(=O)C1CCN(C(=O)c2cccc(NCc3cnc4nc(N)nc(N)c4n3)c2)CC1 | 0.15 | – | – | 59 | – | – | 1.69 | 393 | 35 | 3 | 2 | – | – | – |
| CN(Cc1cnc2nc(N)nc(N)c2n1)c1ccc(C(=O)N2CCCCC2)cc1 | 0.01 | 1.45 | 2.05 | – | 15 | – | 0.14 | 2980 | 213 | 21 | 15 | – | – | – |
| NC(=O)C1CCN(C(=O)c2ccc(NCc3cnc4nc(N)nc(N)c4n3)cc2)CC1 | 0.82 | 2.9 | 1.11 | – | 0 | 0 | – | – | – | – | – | – | – | – |
| Nc1nc(N)c2nc(CNc3ccc(C(=O)NCCc4ccccc4)cc3)cnc2n1 | < 0.0001 | 0.98 | 0.72 | 40.3 | 13 | 100 | 0.03 | > 403000 | 1340 | 41 | 56 | – | – | – |
| COc1ccc(CNC(=O)c2ccc(CNCc3cnc4nc(N)nc(N)c4n3)cc2)cc1 | 0.13 | – | – | – | 0 | – | 1.48 | 769 | 68 | 1 | 1 | – | – | – |
| CCOC(=O)C1CCCN1C(=O)c1ccc(NCc2cnc3nc(N)nc(N)c3n2)cc1 (stereo not drawn) | – | 0.98 | 1.21 | – | 0 | – | – | 0.08 | – | 10 | 8 | – | – | – |
| COC(=O)C1CCN(C(=O)c2ccc(SCc3cnc4nc(N)nc(N)c4n3)nc2)CC1 | 0.001 | 2.4 | 9.36 | 89 | 20 | – | 0.06 | 89000 | 1480 | 37 | 10 | – | – | – |
| COc1ccc(Oc2ccc(CN(Cc3ccccc3)Cc3cnc4nc(N)nc(N)c4n3)cc2)cc1 | 0.24 | – | – | – | 0 | – | 0.15 | – | – | – | – | 100 | 4.53 | 12.5 |
